# High-throughput results as filed in PubChem.
# Sampled rows, rich in hits. Any-hit rate of the full collection: about 2.3%.
# OXTR ag – activates the human oxytocin receptor; P30559; CHO-OTR cells, Fluo-8 calcium fluorescence; normalized: DMSO 0%, oxytocin 100%; activation, % at 3 µM; hit rate 0.32% among 320,000; AID 2435;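 active means activation above the mean of all tested compounds plus 3 SD, cutoff set per screening run, cut at about 20% in these data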;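 further: peak over basal fluorescence ratio from a 100 s FLIPR kinetic read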
# Target sequence (P30559 whole entry, looked up): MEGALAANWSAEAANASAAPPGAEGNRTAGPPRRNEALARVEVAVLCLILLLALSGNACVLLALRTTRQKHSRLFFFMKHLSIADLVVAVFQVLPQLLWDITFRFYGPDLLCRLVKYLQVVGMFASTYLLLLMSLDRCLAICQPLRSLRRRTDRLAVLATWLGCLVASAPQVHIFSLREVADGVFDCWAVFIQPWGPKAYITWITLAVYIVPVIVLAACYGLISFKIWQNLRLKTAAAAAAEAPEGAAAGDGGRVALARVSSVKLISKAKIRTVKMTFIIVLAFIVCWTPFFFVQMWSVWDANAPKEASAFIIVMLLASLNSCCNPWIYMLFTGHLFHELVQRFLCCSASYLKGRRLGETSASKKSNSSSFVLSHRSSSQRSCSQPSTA
# OXTR potentiator – human OXTR potentiation. P30559. CHO-OTR cells, Fluo-8 calcium fluorescence, potentiator mode; 0% = oxytocin EC15, 100% = EC100. hit rate 0.061% among 320,000. activation, % at 3 µM;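 active means activation above that plate's cutoff, the mean activation of tested compounds plus 3 SD, cut at about 6.6% in these data, passing the limit was not always enough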;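 further: 100% uses oxytocin at 75 nM as the full agonist control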
#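 Assay system: CHO-OTR cells, human receptor / Also added: oxytocin at about EC15, sub-maximal agonist stimulus / Dosing: single dose, 3.0 µM nominal final compound concentration / Incubation: 6 min pre-incubation, 100 s read / Technique: Fluo-8 calcium dye fluorescence / Read-out: % activation vs EC15 and EC100 oxytocin / Benchmarks: EC15 oxytocin low, 75 nM oxytocin high / Replicates: singlicate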
# V1R ag counter – counter-screen for oxytocin receptor agonists: human V1a receptor agonists. P37288. CHO-V1R cells, Fluo-8 calcium fluorescence, agonist mode; 0% DMSO, 100% 3 nM vasopressin. activation, % at 3 µM. hit rate 0.25% among 320,000. AID 2797;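 active means activation above the mean activation of all tested compounds plus 3 SD, per screening run, cut at about 20% in these data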;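 further: signal is peak over basal fluorescence ratio across a 100 second FLIPR read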
# TAAR1 ag – human TAAR1 agonism. Q96RJ0. CHO RD-HGA16 TAAR1, Fluo-8 calcium fluorescence; vehicle wells 0%, saturating PEA agonist 100%. activation, % at 3 µM. hit rate 0.99% among 360,000;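 active means activation above the mean activation of all test compounds in the run plus 3 SD, cut at about 38% in these data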
# Target sequence (Q96RJ0 whole entry, looked up): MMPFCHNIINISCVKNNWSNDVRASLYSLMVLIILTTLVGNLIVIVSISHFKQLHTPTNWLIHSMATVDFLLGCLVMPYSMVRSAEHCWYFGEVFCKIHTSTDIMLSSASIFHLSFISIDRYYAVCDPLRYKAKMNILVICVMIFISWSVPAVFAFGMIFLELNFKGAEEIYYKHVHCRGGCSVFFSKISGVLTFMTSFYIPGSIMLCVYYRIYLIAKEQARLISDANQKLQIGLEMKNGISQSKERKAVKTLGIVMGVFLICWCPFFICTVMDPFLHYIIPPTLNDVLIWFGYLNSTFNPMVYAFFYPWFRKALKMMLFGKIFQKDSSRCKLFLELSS
#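 Repeats: no replicates (n 1) | Material: CHO-derived RD-HGA16 cells with stable Gα16 and human TAAR1 | Technique: Kinetic Fluo-8 calcium fluorescence | Schedule: 17-24 h seeding, 75 min 37 °C dye, 30 min RT | Evaluation: % activation from peak over basal fluorescence ratio, DMSO-to-PEA scaled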
# TAAR1 antag – human TAAR1 antagonism | Q96RJ0 | CHO RD-HGA16 TAAR1, Fluo-8 calcium fluorescence, antagonist | inhibition, % at 3 µM | hit rate 1.5% among 360,000 | AID 624466;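 active means inhibition above a per-plate cutoff, the mean inhibition of test compounds on that plate plus 3 SD, cut at about 49% in these data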;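 further: 0% = DMSO plus EC80 beta-PEA response and 100% = DMSO alone without agonist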
#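 test system = CHO RD-HGA16 cells bearing hTAAR1 | replication = singlicate | controls = DMSO-only wells and EC80 β-PEA-stimulated wells | reagent = EC80 β-phenethylamine stimulus | read-out basis = percent inhibition of PEA-evoked calcium signal, max/basal emission ratio | schedule = seeding 17-24 h prior, 75-min 37 °C, 30-min RT dye loading | signal = kinetic Fluo-8 calcium fluorescence measurement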
# TAAR1 ag conf – human TAAR1 agonism, confirmed | shares compounds with TAAR1 ag | CHO RD-HGA16 TAAR1, Fluo-8 calcium fluorescence; scaled: DMSO 0%, maximal phenethylamine 100% | activation, % at 3 µM | hit rate 82% among 2,400 | AID 651783;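 active means activation above a cutoff set at the run's mean compound activation plus 3 SD, cut at about 39% in these data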
# Ga16 nonsel ag – nonselective agonist in parental cells, TAAR1 agonist counter-screen; shares compounds with TAAR1 ag; CHO-Ga16 parental, Fluo-8 calcium fluorescence; normalized to maximal ATP response, DMSO zero; activation, % at 3 µM; hit rate 50% among 2,400; AID 651787;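 active means activation above the run cutoff, the mean activation over all tested wells plus 3 SD, cut at about 12% in these data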;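 further: 0% = DMSO wells and 100% = maximal ATP response on the peak over basal ratio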
# TAAR1 desens – TAAR1 response desensitization, agonist counter-screen; shares compounds with TAAR1 ag; CHO RD-HGA16 hTAAR1, Fluo-8 calcium, beta-PEA response inhibition; hit rate 46% among 2,400; inhibition, % at 3 µM;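 active means inhibition above the run cutoff, the mean inhibition of all test compounds plus 3 SD, cut at about 49% in these data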;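 further: beta-PEA stimulus applied at its EC80; loss of beta-PEA calcium signal after compound pretreatment read as receptor desensitization; 0% = DMSO with beta-PEA at EC80 and 100% = DMSO alone without agonist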
# Ga16 nonsel ant – nonselective Ga16 antagonist in TAAR1 agonist counter-screen. shares compounds with TAAR1 ag. CHO-Ga16 ATP-induced calcium, Fluo-8 fluorescence. inhibition, % at 3 µM. hit rate 39% among 2,400. AID 651952;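 active means inhibition above the plate's mean compound inhibition plus 3 SD, computed per plate, cut at about 22% in these data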;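 further: 0% = EC80 ATP with DMSO and 100% = DMSO wells without ATP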
# * marks the source's active call; other numbers are inactive results; . = no result given.
SMILES,OXTR ag,OXTR potentiator,V1R ag counter,TAAR1 ag,TAAR1 antag,TAAR1 ag conf,Ga16 nonsel ag,TAAR1 desens,Ga16 nonsel ant
CN(C)c1ccc(/C=C/C(=O)c2cccc(Br)c2)cc1,94*,-10,155*,328*,109*,126*,125*,85*,83*
Cc1ccc(C(=O)C(C)OC(=O)Cn2c(C)csc2=O)cc1 (stereo unspecified),2,-3,2,0,10,.,.,.,.
CC(=O)Nc1ccc(NC(=O)CSc2nnc(NC(=O)c3ccccc3F)s2)cc1,.,.,.,1,-2,.,.,.,.
O=C(N/N=C/c1ccco1)c1cc(-c2ccc3ccccc3c2)n[nH]1,3,-14,0,48*,71*,67*,53*,96*,88*
C[N+](C)(CCOc1ccccc1)Cc1ccccc1,.,.,.,8,-13,.,.,.,.
O=C(CCN1CCc2ccccc2CC1)c1ccc2c(c1)OCCO2,1,-4,0,92*,85*,115*,4,97*,9
Cc1ccc(NC(=O)/C(C#N)=C/c2cn(CC(=O)NCc3ccco3)c3ccccc23)cc1C,2,3,3,1,-14,.,.,.,.
Cc1ccc2c(c1)N(CC(=O)Nc1c(C)cccc1C)C(=O)c1cccnc1O2,0,-7,1,3,-23,.,.,.,.
O=C(O)C1C2C=CC(C3CC23)C1C(=O)NCCc1ccccc1 (stereo unspecified),0,-3,2,91*,93*,96*,3,97*,12
COc1ccc(C=NCC2OCCc3ccccc32)cc1OC (stereo unspecified),0,-2,2,.,.,.,-1,.,7
COc1cccc(N(C(=O)c2snc(C(N)=O)c2N)C(C(=O)NCC2CCCO2)c2ccc(F)cc2)c1 (stereo unspecified),2,-10,1,3,10,.,.,.,.
Cn1nc(C(=O)OCc2ccccc2F)c2ccccc2c1=O,3,-14,6,432*,94*,9,11,25,28*
COc1ccc(C(OCC(O)CNCCc2ccccc2)c2ccc(OC)cc2)cc1 (stereo unspecified),.,.,.,104*,97*,104*,18*,101*,27*
C=CCC[C@H](Cc1ccc(F)cc1)C(=O)OC[C@@H](C)NC(=O)[C@@H](CC=C)CC(=O)N[C@@H](CO)Cc1ccccc1,-1,-6,1,.,.,.,.,.,.
COc1cc(/C=C/C(=O)OCC(=O)N2CCN(C(=O)c3ccco3)CC2)ccc1O,0,-8,1,2,-11,.,.,.,.
Cc1cc(Nc2ccc(Cl)cc2)nc(N)n1,-1,-8,0,53*,16,61*,1,37,6
CCNC(=S)N(CCCN(C)C)Cc1cc2cc3c(cc2[nH]c1=O)OCCO3,-1,-7,2,0,-7,.,.,.,.
O=C(Nc1ccc2c(c1)OCO2)C1Cc2c(-c3ccc(Cl)cc3)ccnc2O1 (stereo unspecified),.,.,.,-1,-12,.,.,.,.
O=C(Nc1ccncc1)c1ccc(Cl)c(Cl)c1,8,-2,6,56*,1,42*,19*,8,6
COc1ccccc1CCNC(=O)c1cccc(NC(=O)CC2SC(N3CCCCC3)=NC2=O)c1 (stereo unspecified),.,.,.,16,28,.,.,.,.
C/C=C(\C)C(=O)OC1c2c(ccc3ccc(=O)oc23)OC(C)(C)C1OC(C)=O (stereo unspecified),1,-16,1,51*,62*,45*,29*,79*,54*
CCC(C)NC(=O)CNC(=S)N(Cc1ccccc1F)C1CCCCC1 (stereo unspecified),-1,-2,-1,2,-32,.,.,.,.
CCc1nc2c(c(=O)c3ccccc3n2C)c(=O)n1C1CCCCCC1,47*,-18,88*,66*,-3,74*,55*,30,13
O=C(Nc1ccc(S(=O)(=O)N2CCCCC2)cc1)c1ccncc1,4,-18,5,11,0,.,.,.,.
COC(=O)c1ccccc1NC(=O)CSc1nnc(-c2cccnc2)o1,1,-2,3,-2,6,.,.,.,.
SMILES,OXTR ag,OXTR potentiator,V1R ag counter,TAAR1 ag,TAAR1 antag,TAAR1 ag conf,Ga16 nonsel ag,TAAR1 desens,Ga16 nonsel ant
CN1CCN(C(c2ccc(Cl)cc2)c2cc(Cl)c3cccnc3c2O)CC1 (stereo unspecified),1,-12,2,69*,-1,118*,67*,49*,20
COc1ccccc1CCNC(=O)C(=O)NCC1OCCN1S(=O)(=O)c1ccc(Cl)cc1 (stereo unspecified),1,-7,2,36,7,.,.,.,.
O=C(NCCc1cccs1)c1ccc(CS(=O)Cc2cccc(Cl)c2)o1 (stereo unspecified),.,.,.,63*,22,57*,1,39,5
CCCN1CN(CCc2ccccc2)CNC1=S,1,5,-1,.,.,.,1,.,0
N#C/C(=C\c1ccc(N2CCOCC2)o1)C(=O)Nc1ccc(O)cc1,20*,-21,29*,58*,31,21,19*,22,28*
O=C(Nc1ccc(F)cc1)Nc1ccc(Oc2ncnc3cc(Cl)ccc23)nc1,1,0,0,56*,29,75*,1,81*,6
COc1ccc(OCC(=O)N2CCc3ccccc3C2)cc1,1,-5,1,.,.,.,0,.,11
Cc1ccccc1C(=O)c1cccn1CC(=O)NCc1ccccc1Cl,0,-20,-2,50*,34,5,6,10,16
CN(C)CCSc1nnc2[nH]c3ccccc3c2n1,-1,-9,0,44*,6,83*,0,41,-2
Cn1c(NCCc2ccccc2)cc(=O)n(C)c1=O,-1,6,0,.,.,.,-1,.,11
c1ccc(CC2CCCNC2)cc1 (stereo unspecified),0,-18,0,44*,18,61*,0,33,7
Cc1sc(NC(=O)C2CCCCC2C(=O)O)c(C(N)=O)c1-c1ccc(C(C)(C)C)cc1 (stereo unspecified),0,-5,0,67*,46,43*,20*,40,13
